In brackets after ≈: the same amount, converted by molar mass. Activity calls are given as the source filed them. No cut-off for these calls is given here.
Assays:
[1] = test system: Mycobacterium tuberculosis; assay: Antitubercular activity against Mycobacterium tuberculosis H37Rv measured after 7 days by resazurin microtiter assay; type: functional; settings: 168 h, time 7 day
Method in brief: (§1)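 Resazurin microtiter assay with two-fold drug dilutions in complete 7H9 broth. Exponential-phase cells are diluted to a final OD600 of 0.005 in 7H9 without Tween. Incubation is 7 days at 37°C, then 0.01% resazurin is added and plates are held 24 h more. MIC is the lowest concentration preventing the blue-to-pink change. Each MIC is determined three times in duplicate experiments.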

[2] = Solubility of compound in water; type: physicochemical; settings: buffer
[3] = test system: Mycolicibacterium smegmatis; assay: Antibacterial activity against Mycobacterium smegmatis measured after 7 days by resazurin microtiter assay; type: functional; settings: 168 h, time 7 day; method in brief: as §1
Mycolicibacterium aurum = assay: Antibacterial activity against Mycobacterium aurum measured after 7 days by resazurin microtiter assay; type: functional; settings: 168 h, time 7 day; method in brief: as §1
Mycobacterium marinum = assay: Antibacterial activity against Mycobacterium marinum measured after 7 days by resazurin microtiter assay; type: functional; settings: 168 h, time 7 day; method in brief: as §1
Pseudomonas aeruginosa = assay: Antibacterial activity against Pseudomonas aeruginosa measured after 7 days by resazurin microtiter assay; type: functional; settings: 168 h, time 7 day
Acinetobacter baumannii = assay: Antibacterial activity against Acinetobacter baumannii measured after 7 days by resazurin microtiter assay; type: functional; settings: 168 h, time 7 day
Klebsiella aerogenes = assay: Antibacterial activity against Enterobacter aerogenes measured after 7 days by resazurin microtiter assay; type: functional; settings: 168 h, time 7 day
Enterobacter cloacae = assay: Antibacterial activity against Enterobacter cloacae measured after 7 days by resazurin microtiter assay; type: functional; settings: 168 h, time 7 day
Staphylococcus aureus = assay: Antibacterial activity against Staphylococcus aureus measured after 7 days by resazurin microtiter assay; type: functional; settings: 168 h, time 7 day
Klebsiella pneumoniae = assay: Antibacterial activity against Klebsiella pneumoniae measured after 7 days by resazurin microtiter assay; type: functional; settings: 168 h, time 7 day
Vero = assay: Cytotoxicity against African green monkey Vero cells assessed as reduction in cell viability measured after 24 to 48 hrs by Celltiter-glo assay; type: cell-based, Chlorocebus sabaeus; settings: Chlorocebus sabaeus, Vero
Method in brief: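 Vero cells are grown in DMEM with 10% FBS and seeded at 25000 cells/well. Compound is added at 1% final DMSO, with 24 and 48 h incubation. ATP is read by CellTiter-Glo luminescence. IC50 is the concentration giving a 50% drop in ATP signal versus the DMSO control.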

Macrophage = assay: Cytotoxicity against human macrophages assessed as reduction in cell viability measured after 6 days by Celltiter-glo assay; type: cell-based; settings: Homo sapiens, Macrophage, 144 h
Method in brief: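 Infected human macrophages, with or without drug, are incubated 6 days. Viability is checked by visual inspection and by CellTiter-Glo ATP luminescence.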

[4] = test system: Mycobacterium tuberculosis; assay: Antitubercular activity against Mycobacterium tuberculosis H37Rv infected in human macrophages assessed as intracellular bacterial load at 0.5 MIC measured after 6 days (reference value: 5.57 to 6.43 logCFU/ml); type: functional, Macrophage; settings: time 6 day
[5] = test system: Mycobacterium tuberculosis; assay: Antitubercular activity against Mycobacterium tuberculosis H37Rv infected in human macrophages assessed as intracellular bacterial load at MIC measured after 6 days (reference value: 5.57 to 6.43 logCFU/ml); type: functional, Macrophage; settings: time 6 day
[6] = test system: Mycobacterium tuberculosis; assay: Antitubercular activity against Mycobacterium tuberculosis H37Rv infected in human macrophages assessed as intracellular bacterial load at 2 times MIC measured after 6 days (reference value: 5.57 to 6.43 logCFU/ml); type: functional, Macrophage; settings: time 6 day
[7] = test system: Mycobacterium tuberculosis; assay: Antitubercular activity against Mycobacterium tuberculosis H37Rv infected in human macrophages assessed as intracellular bacterial load at 4 times MIC measured after 6 days (reference value: 5.57 to 6.43 logCFU/ml); type: functional, Macrophage; settings: time 6 day
[8] = test system: Mycobacterium tuberculosis; assay: Antitubercular activity against Mycobacterium tuberculosis XDR measured after 7 days by resazurin microtiter assay; type: functional; settings: 168 h, time 7 day; method in brief: as §1
[9] = test system: Escherichia coli ATCC 25922; assay: Inhibition of DNA gyrase in Escherichia coli ATCC 25922 assessed as elongation of bacterial cells at 2 ug/ml measured after 1.5 hrs by DAPI/FM 4-64 staining based confocal fluorescence microscopic analysis; settings: dose 2.0 µg/ml
Method in brief: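 E. coli ATCC 25922 is grown in LB, and exponential cultures are treated 1.5 h at 37°C. Cells are washed in PBS, fixed 10 min in 4% PFA, and stained 20 min at room temperature with 2 µg/mL DAPI plus 1 µg/mL FM 4-64. Imaging is by confocal microscopy with a 60x oil objective.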

[10] = test system: Mycolicibacterium smegmatis; assay: Inhibition of DNA gyrase in Mycobacterium smegmatis assessed as elongation of bacterial cells at 2 ug/ml measured after 6 hrs by DAPI/FM 4-64 staining based confocal fluorescence microscopic analysis; settings: dose 2.0 µg/ml
Method in brief: (§2)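 M. smegmatis is grown in 7H9, and exponential cultures are treated 6 h at 37°C. Cells are fixed 10 min in 4% PFA in PBS and stained 20 min at room temperature with 2 µg/mL DAPI and 1 µg/mL FM 4-64. Imaging is by confocal microscopy with a 60x oil objective.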

[11] = test system: Mycolicibacterium smegmatis; assay: Inhibition of DNA gyrase in Mycobacterium smegmatis assessed as segmentation of bacterial cells at 2 ug/ml measured after 6 hrs by DAPI/FM 4-64 staining based confocal fluorescence microscopic analysis; settings: dose 2.0 µg/ml; method in brief: as §2

For `CCn1cc(C(=O)O)c(=O)c2ccc3cccnc3c21`, the MIC90 [1] was 47.1 µM (≈ 12.6 µg/mL) and the solubility [2] was “Insoluble”.
With `CCOC(=O)c1cn(C)c2c(cc([N+](=O)[O-])c3cccnc32)c1=O` the MIC90 [1] was 1.21 µM (≈ 0.396 µg/mL), the MIC90 [3] was over 100 µM and the MIC90 (Mycolicibacterium aurum) was over 100 µM. The MIC90 (Mycobacterium marinum) was 0.15 µM (≈ 0.0491 µg/mL), the MIC90 (Pseudomonas aeruginosa) was over 100 µM and the MIC90 (Acinetobacter baumannii) was over 100 µM. It also gave an MIC90 (Klebsiella aerogenes) of 309 µM (≈ 101 µg/mL), an MIC90 (Enterobacter cloacae) of over 275 µM and an MIC90 (Staphylococcus aureus) of over 275 µM. It also gave an MIC90 (Klebsiella pneumoniae) of over 275 µM, an IC50 (Vero) of over 50 µg/mL and an IC50 (Macrophage) of over 50 µg/mL. It also gave an Activity [4] of 4.22 log10CFU/ml, an Activity [5] of 3.63 log10CFU/ml and an Activity [6] of 3.45 log10CFU/ml. The Activity [7] was 3.06 log10CFU/ml, the MIC90 [8] was 1.21 µM (≈ 0.396 µg/mL) and the solubility [2] was “Insoluble”.
Compound `CCn1cc(C(=O)O)c(=O)c2ccc(C)nc21` [NALIDIXIC ACID] has an MIC [1] of over 50 µM.
With `CCOC(=O)c1cn(CC)c2c(cc(Br)c3cccnc32)c1=O` the MIC90 [1] was 318 µM (≈ 119 µg/mL) and the solubility [2] was “Insoluble”.
For `CCn1cc(C(=O)NN)c(=O)c2cc([N+](=O)[O-])c3cccnc3c21`, the MIC90 [1] was 9.84 µM (≈ 3.22 µg/mL) and the solubility [2] was “Insoluble”.
In the case of `CCOC(=O)c1cn(C)c2c(cc(Cl)c3cccnc32)c1=O`, the MIC90 [1] is reported as 329 µM (≈ 104 µg/mL) and the solubility [2] is reported as “Insoluble”.
In the case of `CCOC(=O)c1cn(C)c2c(cc(Br)c3cccnc32)c1=O`, the MIC90 [1] is reported as 290 µM (≈ 105 µg/mL) and the solubility [2] is reported as “Insoluble”.
With `CCOC(=O)c1c[nH]c2c(cc([N+](=O)[O-])c3cccnc32)c1=O` the MIC90 [1] was 329 µM (≈ 103 µg/mL) and the solubility [2] was “Insoluble”.
With `CCn1cc(C(N)=O)c(=O)c2cc([N+](=O)[O-])c3cccnc3c21` the MIC90 [1] was 1.25 µM (≈ 0.39 µg/mL) and the solubility [2] was “Insoluble”.
Work on `COc1c(N2C[C@@H]3CCCN[C@@H]3C2)c(F)cc2c(=O)c(C(=O)O)cn(C3CC3)c12` [MOXIFLOXACIN] yielded an MIC90 [1] of 0.77 µM (≈ 0.309 µg/mL), an Activity [4] of 4.02 log10CFU/ml and an Activity [5] of 3.77 log10CFU/ml. The Activity [6] was 3.93 log10CFU/ml, the Activity [7] was 2.54 log10CFU/ml and the MIC90 [8] was 6.16 µM (≈ 2.47 µg/mL).
With `CCOC(=O)c1cn(C)c2c(ccc3cccnc32)c1=O` the MIC90 [1] was 182 µM (≈ 51.5 µg/mL) and the solubility [2] was “Insoluble”.
In the case of `CCOC(=O)c1cn(CC)c2c(cc(N)c3cccnc32)c1=O`, the MIC90 [1] is reported as 41.9 µM (≈ 13 µg/mL) and the solubility [2] is reported as “Insoluble”.
For `CCn1cc(C(=O)Nc2ccccc2)c(=O)c2ccc3cccnc3c21`, the MIC90 [1] was 312 µM (≈ 107 µg/mL) and the solubility [2] was “Insoluble”.
`CC1COc2c(N3CCN(C)CC3)c(F)cc3c(=O)c(C(=O)O)cn1c23` (stereo not given) [OFLOXACIN] gave an MIC90 [1] of 1.73 µM (≈ 0.625 µg/mL), an MIC90 [3] of 3.46 µM (≈ 1.25 µg/mL) and an MIC90 (Mycolicibacterium aurum) of 3.46 µM (≈ 1.25 µg/mL). The MIC90 (Mycobacterium marinum) was 6.92 µM (≈ 2.5 µg/mL), the MIC90 (Pseudomonas aeruginosa) was 6.92 µM (≈ 2.5 µg/mL) and the MIC90 (Acinetobacter baumannii) was 1.73 µM (≈ 0.625 µg/mL). It also gave an MIC90 (Klebsiella aerogenes) of 0.22 µM (≈ 0.0795 µg/mL), an MIC90 (Enterobacter cloacae) of 6.92 µM (≈ 2.5 µg/mL) and an MIC90 (Staphylococcus aureus) of 1.73 µM (≈ 0.625 µg/mL). The MIC90 [8] was 27.6 µM (≈ 9.97 µg/mL), the inhibition [9] was “Active” and the inhibition [10] was “Active”. For the same compound, the inhibition [11] was “Active”.
In the case of `Cn1cc(C(=O)O)c(=O)c2ccc3cccnc3c21`, the MIC90 [1] is reported as 25.8 µM (≈ 6.56 µg/mL) and the solubility [2] is reported as “Insoluble”.
